Assay outcomes (PubChem BioAssay)
GAA850 FXN act – FXN promoter activators, primary screen, cell-based, luciferase luminescence, HEK293 lucGAA850. activation, % at 6 µM. AID 540364, 2011. hit rate 0.56% among 360,000. HEK293 lucGAA850 FXN promoter luciferase reporter, 24 h; percent of 10 µM SAHA response;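 active = activation above the average of all compounds screened plus 3 SD, cutoff fixed separately per campaign, cut at about 7.5% in these data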
proCasp7 act – procaspase-7 activators, primary screen, counter-screen for procaspase-3 activator project, biochemical, absorbance, HTS, human; recombinant procaspase-7, Ac-DEVD-pNA absorbance 405 nm; D23A/D198A/D206A triple mutant, cannot self-cleave; scale: DMSO 0, 5 µM enzyme 100; activation, % at 8.5 µM; hit rate 0.093% among 330,000;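 active = percent activation above the screen-wide mean plus 3 SD, cut at about 25% in these data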
Target sequence (P55210 whole entry D23A/D198A/D206A): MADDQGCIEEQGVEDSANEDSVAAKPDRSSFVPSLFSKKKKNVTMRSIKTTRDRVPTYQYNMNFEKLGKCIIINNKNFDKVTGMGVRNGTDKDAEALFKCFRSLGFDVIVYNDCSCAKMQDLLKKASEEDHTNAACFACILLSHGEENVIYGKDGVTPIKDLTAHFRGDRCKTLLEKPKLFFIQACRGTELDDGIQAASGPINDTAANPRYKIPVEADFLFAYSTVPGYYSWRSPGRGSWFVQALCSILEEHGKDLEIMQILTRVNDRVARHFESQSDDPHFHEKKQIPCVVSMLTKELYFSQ
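Test system: Procaspase-7 triple mutant (PC-7 D3A). Also added: Ac-DEVD-pNA substrate, 400 µM as added. Schedule: 1 h enzyme–compound preincubation and 2 h substrate reaction, both 25 °C. Signal: p-Nitroaniline absorbance at 405 nm, read at 0 and 120 min. Control set: low DMSO alone, high DMSO plus 5 µM PC-7.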
procasp3 activ – activators of human procaspase-3 D3A mutant, primary screen, biochemical, absorbance, PC-3 D3A mutant, single concentration; activation, % at 8.5 µM; hit rate 0.11% among 330,000; recombinant procaspase-3 D3A, Ac-DEVD-pNA absorbance 405 nm; AID 463141, 2010; Caspase-3 (Homo sapiens), P42574;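 active = activation above the mean of all tested compounds plus 3 SD, cut at about 21% in these data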
Target sequence (P42574 whole entry D9A/D28A/D175A): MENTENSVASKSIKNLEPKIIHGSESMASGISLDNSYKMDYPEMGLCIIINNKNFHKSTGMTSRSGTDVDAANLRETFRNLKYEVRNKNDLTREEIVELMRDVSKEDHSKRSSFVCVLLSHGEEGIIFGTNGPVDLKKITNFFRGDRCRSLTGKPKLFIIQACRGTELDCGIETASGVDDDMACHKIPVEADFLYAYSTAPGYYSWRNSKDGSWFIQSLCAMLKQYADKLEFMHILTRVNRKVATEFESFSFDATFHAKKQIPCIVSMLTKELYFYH
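Technique: 405 nm absorbance of p-nitroaniline, reads at 0 and 120 min; Test system: Procaspase-3 D3A mutant; Incubation: 1 h enzyme-compound preincubation, then 2 h substrate reaction, 25 °C; Repeats: singlicate, each compound tested once; Benchmarks: low control DMSO wells, high control DMSO plus 5 µM PC-3 D3A.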
GAA30 FXN cntr – GAA30 FXN promoter activators, confirmation, counter-screen for GAA850 frataxin promoter activator project, cell-based, luminescence, HEK293, lucGAA30, triplicate | shares compounds with GAA850 FXN act | HEK293 lucGAA30 FXN promoter luciferase, 24 h; DMSO = 0%, 5 µM ipriflavone = 100% | activation, % at 6 µM | hit rate 66% among 1,900 | AID 588350, 2011;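 active = mean activation above the mean of solvent-only control wells plus 3 SD, cut at about 22% in these data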;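 also: counterscreen of GAA850 promoter hits where activity marks nonselective or luminescence artifacts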
GAA850 confirm – FXN GAA850 promoter activators in reporter cells, confirmation, cell-based, luminescence, HEK293 lucGAA850, triplicate; shares compounds with GAA850 FXN act; HEK293 lucGAA850 FXN promoter luciferase reporter, 24 h; 100% = activation by SAHA; activation, % at 6 µM; hit rate 86% among 1,900;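 active = mean activation above a set limit taken from the primary screen, cut at about 8% in these data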
Large screens that a line does not name were inactive (follow-up assays come after a bar, where shown). Sampled rows, rich in hits. Any-hit rate of the full collection: about 0.7%.

O=C(O)c1cnn(-c2nc(-c3cccc(F)c3)cs2)c1C(F)(F)F	none
COc1ccc(OC)c(C(=O)c2ccc(C(=O)Nc3ccc(NC(C)=O)cc3)cc2)c1	none
COc1ccc(NC(=O)CCc2nnc3ccc(N4CCC(C)CC4)nn23)cc1OC	none
COc1cc(NC(=O)Nc2cccn3nc(COCCO)nc23)cc(OC)c1OC	none (no result: proCasp7 act, procasp3 activ)
CCCNc1c(NS(=O)(=O)c2c(F)c(F)c(F)c(F)c2F)c(=O)oc2ccccc12	none
Cc1nc2ccccn2c(=O)c1NC(=O)c1cccc2ccccc12	none
COc1ccc(O)c(-c2nc(N)nc(N)n2)c1	none
CCCn1c(N)c(C(=O)CSc2nnc3ccccn23)c(=O)n(C)c1=O	none (no result: proCasp7 act, procasp3 activ)
CCOC(=O)C(CC)n1cnc2c(nnn2-c2ccccc2)c1=O (stereo unspecified)	none
Cc1ccc(-n2cc(CNCCCn3cccn3)c(-c3cccc(C)c3)n2)cc1	none
FC(F)Oc1ccccc1/C=N/n1cnc2ccccc21	GAA850 FXN act 8.0 | GAA30 FXN cntr 95.5 | GAA850 confirm 28.6
COc1ccc(C(=O)CSc2nnc3n2CCCN3C(=O)Nc2ccccc2)cc1	none
CCc1nc2c(OCc3ccc(C(F)(F)F)cc3)cccn2c1N(C)C(=O)c1ccc(C)cc1	none (no result: proCasp7 act, procasp3 activ)
Cc1ccc([N+](=O)[O-])cc1NC(=S)NC(=O)c1c(Cl)cnn1C	none (no result: proCasp7 act, procasp3 activ)
CCOC(=O)c1[nH]c2ccc(OC)cc2c1NC(=O)c1ccccc1C(=O)O	GAA850 FXN act 8.0 | GAA30 FXN cntr 28 | GAA850 confirm 13
CCN1C(=O)[C@H]2[C@H]3CN=C(SCc4ccc(C)cc4)N3[C@@](CC)(C(=O)OC)[C@H]2C1=O	none
CC[C@@]1(C(=O)OC)N[C@H](CN(C)C(C)=O)[C@@H]2C(=O)N(Cc3ccccc3)C(=O)[C@@H]21	none
CCN(CC)C(=S)Oc1ccc(Cl)cc1Cl	none
O=[N+]([O-])c1cccc(N(CC2CO2)S(=O)(=O)c2ccccc2)c1 (stereo unspecified)	none
CCC/C=C/c1ccc(CN2C(C)C(=O)N(Cc3cn(CC4CCCCC4)nn3)CCS2(=O)=O)cc1 (stereo unspecified)	none (no result: proCasp7 act, procasp3 activ)
CC(C)(C)n1nc(-c2ccc(Cl)cc2)c2c(N)ncnc21	GAA850 FXN act 11 | GAA30 FXN cntr 64 | GAA850 confirm inactive
CN1CCN(C(=O)/C(=C/c2ccccc2F)NC(=O)c2ccccc2)CC1	none
Cc1ccc(-c2nn(C(C)(C)C)c3ncnc(NS(=O)(=O)c4ccc([N+](=O)[O-])cc4)c23)cc1	none
Cc1ccc(NC(=S)N/N=C/c2c(C)[nH]c3ccccc23)cc1	GAA850 FXN act 7.9 | GAA30 FXN cntr 30.8 | GAA850 confirm 20.6
CCOc1ccc2c(c1)c(N=Nc1cccc(C(=O)O)c1)c(O)n2C	GAA850 FXN act 8.8 | GAA30 FXN cntr 107 | GAA850 confirm 38
Oc1csc(Cc2nc(-c3ccc(-c4ccccc4)cc3)cs2)n1	none
CC1CCN(C(=O)CN2C(=O)c3cccc4cccc(c34)C2=O)CC1	none
Cc1nnc(SCC(=O)c2cc(C)n(-c3ccc4c(c3)OCO4)c2C)s1	GAA850 FXN act 11 | GAA30 FXN cntr 66 | GAA850 confirm 26
O=C(N/N=C/C=C\c1ccco1)c1ccccn1	GAA850 FXN act 7.7 | GAA30 FXN cntr 63 | GAA850 confirm 38
COc1cccc2sc(Nc3nnc(-c4cccs4)o3)nc12	GAA850 FXN act 7.7 | GAA30 FXN cntr 37 | GAA850 confirm 40
CC(C)(C)n1nc(-c2ccc(F)cc2)c2c(N)ncnc21	GAA850 FXN act 12 | GAA30 FXN cntr 54 | GAA850 confirm 12
O=C(Nc1ccc(C(=O)N2CCCc3ccccc32)cc1)c1cccs1	none
CC(c1ccco1)N(C(=O)C12CC3CC(CC(C3)C1)C2)c1ccccn1 (stereo unspecified)	none
CC[C@@]1(C(=O)OC)N[C@H](CN(C)C(=O)Nc2ccc(Cl)cc2)[C@@H]2C(=O)N(Cc3ccccc3)C(=O)[C@@H]21	GAA850 FXN act 17 | GAA30 FXN cntr inactive | GAA850 confirm 11
Cc1nn(CCOc2ccccc2)c(=O)n1-c1c(F)cccc1F	none
CN(CC(=O)Nc1cc(C(F)(F)F)ccc1-n1cncn1)Cc1ccccc1N1CCOCC1	none (no result: proCasp7 act, procasp3 activ)
CCCn1c(=O)[nH]c(=O)c2c(C(F)(F)F)cc(-c3ccc(C)cc3)nc21	none
O=C(CN1C(=O)NC(CCc2ccccc2)C1=O)N1CCCCCC1 (stereo unspecified)	none
Cc1cccc(C(=O)Nc2ccc(C(=O)/C=C/c3ccncc3)cc2)c1	GAA850 FXN act 17 | GAA30 FXN cntr inactive | GAA850 confirm 27
CCOc1ccc(S(=O)(=O)Nc2ccccc2C(=O)Nc2ccccc2N2CCOCC2)cc1	GAA850 FXN act 8.3 | GAA30 FXN cntr inactive | GAA850 confirm 10.9
O=C(Nc1cccnc1Cl)c1ccc2c(Cl)c3c(nc2c1)CCC3	GAA850 FXN act 7.7 (no result: proCasp7 act, procasp3 activ) | GAA30 FXN cntr 112.7 | GAA850 confirm 29.8
COC(=O)c1ccc(N2CCOCC2)c(NC(=O)c2ccco2)c1	none
CN(C)c1nc(OCCOC(=O)Nc2ccc(Cl)cc2Cl)nc(N(C)C)n1	none
C/C(=N\NC(=O)COc1ccc(C(C)(C)C)cc1)c1ccccc1	none
CC(C)c1nc2sc3c(NCc4ccco4)ncnc3c2c2c1COC(C)(C)C2	GAA850 FXN act 8.1 | GAA30 FXN cntr inactive | GAA850 confirm 8.0
O=C(Oc1ccccc1/C=C\C(=O)c1cc2ccccc2o1)c1cccc(F)c1	GAA850 FXN act 8.9 | GAA30 FXN cntr 40.3 | GAA850 confirm 20.0
CCc1cccc(CC)c1NC(=O)COC(=O)c1ccc2c(c1)S(=O)(=O)c1ccccc1C2=O	GAA850 FXN act 14 | GAA30 FXN cntr 26 | GAA850 confirm inactive
N#C/C(=C\c1cccs1)C(=O)NCc1ccccc1	none
COc1ccc(/C=C/C2=NNC(=O)CC2)cc1	GAA850 FXN act 7.7 | GAA30 FXN cntr 82.8 | GAA850 confirm 32.1
CC[N+](CC)(CC)CCCCOc1ccc2c(c1)C(=O)c1cc(OCCCC[N+](CC)(CC)CC)ccc1-2	none
CC(C)c1ccc(S(=O)(=O)N2CCN(C(=O)C3CCCC3)CC2)cc1	none
